These results are taken from ChEMBL document CHEMBL1135044, “Studies on the side-chain hydroxylation of ifosfamide and its bromo analogue” (Bioorg Med Chem Lett, 2002).

Each structure is given as a SMILES string.

Data set [1] is filed under the species Mus musculus. The data set can be described thus: Effective dose that produce antitumor activity against L1210 leukemia in mice. The format is functional. A digest of the protocol:
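CD2F1 mice were inoculated ip with 10^5 ascitic L1210 cells in PBS and given a single ip dose on day 3 (advanced disease), following NIH/NCI in vivo screening protocols. ILS was calculated as T/C × 100 − 100 from average survival times. ED50, the dose giving 50% ILS, was read graphically from least-squares dose–effect curves.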

The species entered for data set [2] is Mus musculus. The data set can be described thus: Maximum tolerated dose against L1210 leukemia in mice. The data set is classed as functional. Put shortly: (§1)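 Sub-acute toxicity was tested in healthy, non-tumour-bearing CD2F1 females (12–16 weeks, 25–27 g), given a single ip injection or oral gavage and observed for 45 days. Mortality was pooled from 3–6 experiments, usually 4–7 dose levels, with ≥5 mice per group. Litchfield–Wilcoxon log-dose curves were fitted. LD50 (with 95% confidence limits) and LD5 (taken as MTD) were estimated graphically.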

Data set [3] can be described thus: Dose required to kill 50% of healthy, non-tumour-bearing mice (LD50). Particulars: mouse, in vivo. Put shortly:
as §1

Data set [4] can be described thus: Therapeutic index represented as LD50/ED50 was determined.

In the data set filed under Mus musculus [1], `O=[P@]1(NCCCl)OCCCN1CCBr` returned a 50% effective dose (ED50) of 21.3 mg/kg. This compound also came in with an MTD in the data set listed under Mus musculus [2] of 230 mg/kg. For the same compound, the LD50 in data set [3] was determined as 289 mg/kg. Besides, the TI in data set [4] was 13.6 Ratio.

For `[2H]C([2H])(CCl)N[P@]1(=O)OCCCN1C([2H])([2H])CBr`, the 50% effective dose (ED50) in the data set listed under Mus musculus [1] worked out at 15 mg/kg. Also, in the data set listed under Mus musculus [2], the MTD worked out at 196 mg/kg. For the same compound, in data set [3], the LD50 was 265 mg/kg. The TI in data set [4] amounted to 17.7 Ratio.

Regarding `O=P1(NCCCl)OCCCN1CCBr` (stereo not drawn), the 50% effect level in the data set listed under Mus musculus [1] (ED50) was put at a dose of 34.3 mg/kg. Moreover, the MTD in the data set listed under Mus musculus [2] is 236 mg/kg. This compound registered a 50% lethal dose (LD50) in data set [3] of 320 mg/kg. The compound further registered a TI in data set [4] of 9.3 Ratio.

For `[2H]C([2H])(CCl)NP1(=O)OCCCN1C([2H])([2H])CCl` (stereo not drawn), the ED50 in the data set listed under Mus musculus [1] is 67.8 mg/kg.

The compound `[2H]C([2H])(CCl)NP1(=O)OCCCN1C([2H])([2H])CBr` (stereo not drawn) returned a 50% effective dose (ED50) in the data set filed under Mus musculus [1] of 23.6 mg/kg.

Take `O=P1(NCCCl)OCCCN1CCCl` (stereo not drawn) [IFOSFAMIDE]: in the data set filed under Mus musculus [1], the 50% effect level (ED50) was put at a dose of 96.4 mg/kg. The MTD in the data set filed under Mus musculus [2] is 518 mg/kg. For the same compound, the LD50 in data set [3] was determined as 687 mg/kg. Also, the TI in data set [4] was found to be 7.1 Ratio.
